Data: ChEMBL document CHEMBL2331333, “Synthesis, biological evaluation of new oxazolidino-sulfonamides as potential antimicrobial agents” (2013)
Values after ≈ are worked out from the molar mass of the structure shown. Active and inactive are the calls of the source. The calls are words filed in the database; no cut-off is given here.

Assays:
Candida albicans [1] = assay: Antifungal activity against Candida albicans MTCC 3017 at 20 ug/ml after 24 hrs by disk diffusion method; format: functional; settings: MTCC 3017, 24 h, read-out: IZ
Pseudomonas aeruginosa [2] = assay: Antibacterial activity against Pseudomonas aeruginosa MTCC 2453 at 20 ug/ml after 24 hrs by disk diffusion method; format: functional; settings: MTCC 2453, 24 h, read-out: IZ
Staphylococcus aureus [3] = assay: Antibacterial activity against Staphylococcus aureus MTCC 96 at 20 ug/ml after 24 hrs by disk diffusion method; format: functional; settings: MTCC 96, 24 h, read-out: IZ
Staphylococcus [4] = assay: Antibacterial activity against Staphylococcus MLS-16 MTCC 2940 at 20 ug/ml after 24 hrs by disk diffusion method; format: functional; settings: MLS-16 MTCC 2940, 24 h, read-out: IZ
Micrococcus luteus [5] = assay: Antibacterial activity against Micrococcus luteus MTCC 2470 at 20 ug/ml after 24 hrs by disk diffusion method; format: functional; settings: MTCC 2470, 24 h, read-out: IZ
Bacillus subtilis [6] = assay: Antibacterial activity against Bacillus subtilis MTCC 121 at 20 ug/ml after 24 hrs by disk diffusion method; format: functional; settings: MTCC 121, 24 h, read-out: IZ
Raoultella planticola = assay: Antibacterial activity against Klebsiella planticola MTCC 530 at 80 ug/ml after 24 hrs by agar dilution method; format: functional, organism-based
Escherichia coli = assay: Antibacterial activity against Escherichia coli MTCC 739 at 80 ug/ml after 24 hrs by agar dilution method; format: functional, organism-based
[7] = test system: Mycobacterium tuberculosis; assay: Antibacterial activity against Mycobacterium tuberculosis H37Rv at 32 ug/ml […] by agar dilution method; format: functional, organism-based
Candida albicans [8] = assay: Antifungal activity against Candida albicans MTCC 3017 after 48 hrs by agar dilution method; format: functional; settings: MTCC 3017, 48 h
In short: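 Same disk/dilution format as the antibacterial assay, on potato dextrose agar (39 g/L). Compounds were from DMSO stock, loaded at 1 to 80 per disk, in triplicate. Plates were incubated at 28 ± 2 °C for 48 h. MIC was the lowest amount that arrested growth. Equivalent DMSO served as solvent control.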

Pseudomonas aeruginosa [9] = assay: Antibacterial activity against Pseudomonas aeruginosa MTCC 2453 after 24 hrs by agar dilution method; format: functional; settings: MTCC 2453, 24 h
Staphylococcus aureus [10] = assay: Antibacterial activity against Staphylococcus aureus MTCC 96 after 24 hrs by agar dilution method; format: functional; settings: MTCC 96, 24 h
Micrococcus luteus [11] = assay: Antibacterial activity against Micrococcus luteus MTCC 2470 after 24 hrs by agar dilution method; format: functional; settings: MTCC 2470, 24 h
Staphylococcus [12] = assay: Antibacterial activity against Staphylococcus MLS-16 MTCC 2940 after 24 hrs by agar dilution method; format: functional; settings: MLS-16 MTCC 2940, 24 h
Bacillus subtilis [13] = assay: Antibacterial activity against Bacillus subtilis MTCC 121 after 24 hrs by agar dilution method; format: functional; settings: MTCC 121, 24 h
Pseudomonas aeruginosa [14] = assay: Antibacterial activity against Pseudomonas aeruginosa MTCC 2453 at 80 ug/ml after 24 hrs by agar dilution method; format: functional, organism-based
Micrococcus luteus [15] = assay: Antibacterial activity against Micrococcus luteus MTCC 2470 at 80 ug/ml after 24 hrs by agar dilution method; format: functional, organism-based

| Structure (SMILES) | zone of inhibition at 20 µg/mL (Candida albicans [1]) [mm] | zone of inhibition at 20 µg/mL (Pseudomonas aeruginosa [2]) [mm] | zone of inhibition at 20 µg/mL (Staphylococcus aureus [3]) [mm] | zone of inhibition at 20 µg/mL (Staphylococcus [4]) [mm] | zone of inhibition at 20 µg/mL (Micrococcus luteus [5]) [mm] | zone of inhibition at 20 µg/mL (Bacillus subtilis [6]) [mm] | Activity (Raoultella planticola) | Activity (Escherichia coli) | Activity [7] | MIC (Candida albicans [8]) [µg/mL] | MIC (Pseudomonas aeruginosa [9]) [µg/mL] | MIC (Staphylococcus aureus [10]) [µg/mL] | MIC (Micrococcus luteus [11]) [µg/mL] | MIC (Staphylococcus [12]) [µg/mL] | MIC (Bacillus subtilis [13]) [µg/mL] | Activity (Pseudomonas aeruginosa [14]) | Activity (Micrococcus luteus [15]) |
| --- | --- | --- | --- | --- | --- | --- | --- | --- | --- | --- | --- | --- | --- | --- | --- | --- | --- |
| O=C1O[C@@H](CNS(=O)(=O)c2ccc(F)cc2)CN1c1ccc(N2CCSCC2)c(F)c1 | 16 | 17 | 18 | 17 | 14 | 23 | inactive | inactive | inactive | 10 (≈ 21.3 µM) | 10 (≈ 21.3 µM) | 10 (≈ 21.3 µM) | 10 (≈ 21.3 µM) | 10 (≈ 21.3 µM) | 8 (≈ 17 µM) | – | – |
| CC(=O)c1ccc(S(=O)(=O)NC[C@H]2CN(c3ccc(N4CCOCC4)c(F)c3)C(=O)O2)cc1 | – | – | – | – | – | – | inactive | inactive | inactive | 6 (≈ 12.6 µM) | – | 6 (≈ 12.6 µM) | 6 (≈ 12.6 µM) | 6 (≈ 12.6 µM) | 6 (≈ 12.6 µM) | inactive | – |
| OC(Cn1cncn1)(Cn1cncn1)c1ccc(F)cc1F [FLUCONAZOLE] | 20 | – | – | – | – | – | – | – | – | 1 (≈ 3.27 µM) | – | – | – | – | – | – | – |
| CC(C)(C)OC(=O)N1CCN(c2ccc(N3C[C@H](CNS(=O)(=O)c4ccc(F)cc4)OC3=O)cc2F)CC1 | – | – | – | – | – | – | inactive | inactive | inactive | 10 (≈ 18.1 µM) | 20 (≈ 36.2 µM) | 10 (≈ 18.1 µM) | 10 (≈ 18.1 µM) | 10 (≈ 18.1 µM) | 20 (≈ 36.2 µM) | – | – |
| O=C1O[C@@H](CNS(=O)(=O)c2ccc(F)c(F)c2)CN1c1ccc(N2CCOCC2)c(F)c1 | – | – | – | – | – | – | – | – | inactive | 10 (≈ 21.2 µM) | 10 (≈ 21.2 µM) | – | – | 10 (≈ 21.2 µM) | 10 (≈ 21.2 µM) | – | inactive |
| O=C1O[C@@H](CNS(=O)(=O)c2cccc(Cl)c2)CN1c1ccc(N2CCOCC2)c(F)c1 | – | – | – | – | – | – | inactive | inactive | inactive | 8 (≈ 17 µM) | – | 6 (≈ 12.8 µM) | 8 (≈ 17 µM) | 6 (≈ 12.8 µM) | 6 (≈ 12.8 µM) | inactive | – |
| O=C1O[C@@H](CNS(=O)(=O)c2ccc(F)cc2)CN1c1ccc(N2CCNCC2)c(F)c1 | 16 | 18 | 17 | 17 | 14 | 20 | inactive | inactive | – | 8 (≈ 17.7 µM) | 4 (≈ 8.84 µM) | 8 (≈ 17.7 µM) | 4 (≈ 8.84 µM) | 8 (≈ 17.7 µM) | 10 (≈ 22.1 µM) | – | – |
| CC(C)(C)OC(=O)N1CCN(c2ccc(N3C[C@H](CNS(=O)(=O)c4ccc(C(F)(F)F)cc4)OC3=O)cc2F)CC1 | – | – | – | – | – | – | inactive | inactive | inactive | 20 (≈ 33.2 µM) | 10 (≈ 16.6 µM) | 10 (≈ 16.6 µM) | 20 (≈ 33.2 µM) | 10 (≈ 16.6 µM) | 8 (≈ 13.3 µM) | – | – |
| CC(=O)Nc1nc(C)c(S(=O)(=O)NC[C@H]2CN(c3ccc(N4CCOCC4)c(F)c3)C(=O)O2)s1 | – | – | – | – | – | – | inactive | inactive | – | 20 (≈ 38.9 µM) | 8 (≈ 15.6 µM) | 20 (≈ 38.9 µM) | – | 20 (≈ 38.9 µM) | 8 (≈ 15.6 µM) | – | inactive |
| O=C1O[C@@H](CNS(=O)(=O)c2ccc(C(F)(F)F)cc2)CN1c1ccc(N2CCOCC2)c(F)c1 | – | – | – | – | – | – | inactive | inactive | inactive | 20 (≈ 39.7 µM) | 8 (≈ 15.9 µM) | 10 (≈ 19.9 µM) | 8 (≈ 15.9 µM) | 10 (≈ 19.9 µM) | 8 (≈ 15.9 µM) | – | – |
| O=C1O[C@@H](CNS(=O)(=O)c2ccc(F)c(Cl)c2)CN1c1ccc(N2CCOCC2)c(F)c1 | – | – | – | – | – | – | inactive | inactive | inactive | 6 (≈ 12.3 µM) | – | 6 (≈ 12.3 µM) | 6 (≈ 12.3 µM) | 6 (≈ 12.3 µM) | 6 (≈ 12.3 µM) | inactive | – |
| O=C1O[C@@H](CNS(=O)(=O)c2cccc3cccnc23)CN1c1ccc(N2CCOCC2)c(F)c1 | – | – | – | – | – | – | inactive | inactive | inactive | 20 (≈ 41.1 µM) | 6 (≈ 12.3 µM) | 10 (≈ 20.6 µM) | 8 (≈ 16.4 µM) | 10 (≈ 20.6 µM) | 8 (≈ 16.4 µM) | – | – |
